Where only a bound is given, the exact number is not on record here.

Assay [1] concerns the target T1, 5-hydroxytryptamine receptor 1B (Homo sapiens, UniProt P28222). Briefly: Displacement of [3H]5-HT from human 5-hydroxytryptamine 1B receptor expressed in CHO cells. It counts as cell-based. The gist of the method: (§1)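 Radioligand displacement binding on membranes of cloned human receptors. Each determination lies within 0.3 log units of the mean.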
Background: Loss of bound radioactivity is the signal in a displacement assay; it reports binding, not function.

The target of assay [2] is T2, 5-hydroxytryptamine receptor 1D (Homo sapiens, UniProt P28221). As to the kind of experiment: Displacement of [3H]5-HT from human 5-hydroxytryptamine 1D receptor expressed in CHO cells. Type of assay: cell-based. The method in brief:
as §1

Assay [3] deals with T3, 5-hydroxytryptamine receptor 1A (Homo sapiens, UniProt P08908).
T3 sequence (P08908 whole entry): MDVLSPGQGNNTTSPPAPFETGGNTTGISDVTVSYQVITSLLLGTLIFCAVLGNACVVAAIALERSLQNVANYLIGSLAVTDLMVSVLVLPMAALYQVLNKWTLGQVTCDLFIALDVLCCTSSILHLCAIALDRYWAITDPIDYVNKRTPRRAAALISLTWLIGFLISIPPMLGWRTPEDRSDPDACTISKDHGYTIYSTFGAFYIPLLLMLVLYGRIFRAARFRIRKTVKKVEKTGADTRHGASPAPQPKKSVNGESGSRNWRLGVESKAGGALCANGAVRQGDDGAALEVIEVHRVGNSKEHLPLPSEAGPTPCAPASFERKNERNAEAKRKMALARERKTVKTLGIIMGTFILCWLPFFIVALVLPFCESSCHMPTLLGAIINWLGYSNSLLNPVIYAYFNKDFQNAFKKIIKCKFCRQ
Briefly: Displacement of [3H]WAY-100635 from human 5-hydroxytryptamine 1A receptor expressed in CHO cells. It counts as cell-based. The gist of the method: as §1

Assay [4] deals with Sodium-dependent serotonin transporter (Rattus norvegicus, UniProt P31652). As to the kind of experiment: Inhibition of [3H]5-HT binding to serotonin transporter in rat cortical synaptosomes. Type of assay: subcellular, Brain. The gist of the method:
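Radioligand binding to serotonin transporter in rat cortical synaptosomes. Each determination lies within 0.3 log units of the mean.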

Assay [5] has as its target Serotonin 1 receptors; 5-HT1B & 5-HT1D (Homo sapiens) (UniProt P28222+P28221). Briefly: Selectivity for human 5-hydroxytryptamine 1D receptor over 5-hydroxytryptamine 1B receptor. It counts as protein assay.
Assay [6] deals with T2, 5-hydroxytryptamine receptor 1D.
The target in assay [7] is T1, 5-hydroxytryptamine receptor 1B.
The target in assay [8] is T4, 5-hydroxytryptamine receptor 1A (Homo sapiens) (UniProt P08908).
T4 sequence (whole entry): T3 sequence (P08908 whole entry)

Assay [9] deals with T4, 5-hydroxytryptamine receptor 1A (Homo sapiens). As to the kind of experiment: Intrinsic activity for human 5-hydroxytryptamine 1A receptor in [35S]GTP-gamma-S, assay. It counts as functional. The method in brief: (§2)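 [35S]GTPγS binding in recombinant cells with high receptor density expressing the human receptor. Ten-point half-log serial dilution gives the concentration–response. Intrinsic activity is expressed relative to the maximal response of the endogenous agonist 5-HT.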
A general note: GTPγS resists hydrolysis and so accumulates on activated G proteins.

Assay [10] deals with T1, 5-hydroxytryptamine receptor 1B. As to the kind of experiment: Intrinsic activity for human 5-hydroxytryptamine 1B receptor in [35S]GTP-gamma-S, assay. Type of assay: functional. The method in brief: as §2
The target in assay [11] is T2, 5-hydroxytryptamine receptor 1D. Briefly: Intrinsic activity for human 5-hydroxytryptamine 1D receptor in [35S]GTP-gamma-S, assay. It counts as functional. The method in brief:
as §2

For assay [12], the target named is T4, 5-hydroxytryptamine receptor 1A (Homo sapiens). As to the kind of experiment: Intrinsic activity for human 5-hydroxytryptamine 1A receptor in [35S]GTP-gamma-S, assay; […]. Type of assay: functional. The method in brief:
as §2

T2 sequence (P28221 whole entry): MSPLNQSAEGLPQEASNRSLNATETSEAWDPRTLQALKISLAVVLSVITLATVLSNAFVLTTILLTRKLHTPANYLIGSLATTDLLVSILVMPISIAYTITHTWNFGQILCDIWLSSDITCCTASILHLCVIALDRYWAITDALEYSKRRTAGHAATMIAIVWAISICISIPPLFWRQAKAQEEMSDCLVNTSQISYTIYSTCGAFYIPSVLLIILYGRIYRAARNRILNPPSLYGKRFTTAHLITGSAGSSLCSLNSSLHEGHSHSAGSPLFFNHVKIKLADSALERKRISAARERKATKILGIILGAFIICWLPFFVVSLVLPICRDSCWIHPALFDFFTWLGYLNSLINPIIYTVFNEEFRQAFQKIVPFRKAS
Sequence of Sodium-dependent serotonin transporter (P31652 whole entry): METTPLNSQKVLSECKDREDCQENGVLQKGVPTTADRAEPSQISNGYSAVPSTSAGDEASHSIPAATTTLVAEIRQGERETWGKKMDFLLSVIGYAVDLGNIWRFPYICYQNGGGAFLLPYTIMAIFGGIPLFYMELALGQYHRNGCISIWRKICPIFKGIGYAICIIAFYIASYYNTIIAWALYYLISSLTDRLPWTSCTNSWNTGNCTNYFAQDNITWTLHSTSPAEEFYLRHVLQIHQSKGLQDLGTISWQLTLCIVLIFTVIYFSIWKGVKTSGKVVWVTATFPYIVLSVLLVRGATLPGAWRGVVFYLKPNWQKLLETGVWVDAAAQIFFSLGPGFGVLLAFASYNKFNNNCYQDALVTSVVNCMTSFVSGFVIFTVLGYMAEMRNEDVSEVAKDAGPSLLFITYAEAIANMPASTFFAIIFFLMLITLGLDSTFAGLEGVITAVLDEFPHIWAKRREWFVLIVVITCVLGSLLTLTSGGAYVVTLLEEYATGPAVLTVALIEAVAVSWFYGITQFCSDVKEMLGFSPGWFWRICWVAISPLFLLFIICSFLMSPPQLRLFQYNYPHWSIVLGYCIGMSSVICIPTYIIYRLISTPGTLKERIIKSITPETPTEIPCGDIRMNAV
T1 sequence (P28222 whole entry): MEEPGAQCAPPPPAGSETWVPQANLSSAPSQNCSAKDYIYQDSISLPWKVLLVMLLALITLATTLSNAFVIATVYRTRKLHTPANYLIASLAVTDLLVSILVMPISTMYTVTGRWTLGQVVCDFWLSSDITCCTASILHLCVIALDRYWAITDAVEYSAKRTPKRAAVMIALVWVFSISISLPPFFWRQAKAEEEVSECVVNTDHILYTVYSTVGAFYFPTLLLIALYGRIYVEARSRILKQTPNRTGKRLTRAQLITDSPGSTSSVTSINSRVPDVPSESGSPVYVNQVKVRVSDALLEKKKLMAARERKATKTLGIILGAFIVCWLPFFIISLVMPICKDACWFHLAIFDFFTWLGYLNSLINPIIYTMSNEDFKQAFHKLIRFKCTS

Turning to `Cc1ccc2c(OCCN3CCN(Cc4c(Cl)cccc4Cl)CC3)cccc2n1`, the Ki (usually the equilibrium dissociation constant of an inhibitor or competing ligand from its target) in [1] is above 10 µM; in [2], above 10 µM; in [3] it was above 10 µM; in [4], 1.26 µM.

Take `COc1ccc(CN2CCN(CCOc3cccc4nc(C)ccc34)CC2)cc1[N+](=O)[O-]`: the Ki in [1] was 0.316 µM; in assay [2], 0.02 µM; in assay [3], 0.398 µM. Further, the Selectivity in assay [5] was determined as 16.

With `NCCc1c[nH]c2ccc(O)cc12`, the IA in [6], in assay [7] and in [8] was 1 each time.

Regarding `Cc1ccc2c(OCCN3CCN(Cc4ccc(Cl)c(Cl)c4)CC3)cccc2n1`, the Ki was 2 µM in assay [1], 2.51 µM in assay [2], above 10 µM in assay [3] and 0.501 µM in assay [4]. The Selectivity in assay [5] was 1.

With `Cc1ccc2c(OCCN3CCN(Cc4ccc(F)c([N+](=O)[O-])c4)CC3)cccc2n1`, the inhibitory constant (Ki) in [1] was 0.251 µM; in [2] it was 0.00794 µM; in assay [3] it was 0.501 µM; in assay [4], 0.316 µM. The Selectivity in [5] is 32.

Take `Cc1ccc2c(OCCN3CCN(Cc4cc(Cl)ccc4Cl)CC3)cccc2n1`: the Ki was 0.631 µM in assay [1], 0.00398 µM in [2], 0.0794 µM in [3] and 1.26 µM in [4]. In assay [5], this compound gave a Selectivity of 158.

Regarding `Cc1ccc2c(OCCN3CCN(Cc4ccc(O)c(N)c4)CC3)cccc2n1`, the results for the Ki in [1], in assay [2] and in assay [3] were 0.251 µM, 0.00158 µM and above 1.26 µM, respectively. The Selectivity in assay [5] was determined as 158.

The compound `CN1CCN(c2cc3c(cc2Cl)CCN3C(=O)Nc2ccc(-c3ccncc3)c3ccccc23)CC1` came in with an IA in assay [9] of 0.44.

Regarding `Cc1ccc2c(OCCN3CCN(Cc4ccc5c(c4)NC(=O)CO5)CC3)cccc2n1`, the inhibition constant (Ki) in assay [1] was 0.1 µM; in assay [2] it was 0.01 µM; in [3], 0.0631 µM; in assay [4], 0.0251 µM. In assay [5], this compound gave a Selectivity of 10.

In turn, `Cc1ccc2c(OCCN3CCC(Cc4ccc5c(c4)NC(=O)CO5)CC3)cccc2n1` gave an inhibitory constant (Ki) in assay [2] of 0.00158 µM.

For `Cc1ccc2c(OCCN3CCN(Cc4ccc5[nH]ccc5c4)CC3)cccc2n1`, the Ki was 0.158 µM in [1], 0.00316 µM in assay [2] and 1 µM in assay [3]. In assay [5], this compound registered a Selectivity of 50.

With `COc1ccc(NC(=O)c2ccc(-c3ccc(-c4noc(C)n4)cc3C)cc2)cc1N1CCN(C)CC1`, the IA came to 0.47 in assay [10] and 0.86 in assay [11].

For `Cc1ccc2c(OCCN3CCN(Cc4ccc(C)c([N+](=O)[O-])c4)CC3)cccc2n1`, the inhibition constant (Ki) in assay [1] was 0.0794 µM; in assay [2], 0.002 µM; in assay [3] it was 0.0398 µM; in [4], 0.0501 µM. Moreover, the Selectivity in [5] was determined as 40.

Turning to `Cc1ccc2c(OCCN3CCN(Cc4ccc(Cl)c([N+](=O)[O-])c4)CC3)cccc2n1`, the Ki in [1] was 0.2 µM; in assay [2], 0.00501 µM; in assay [3], 0.0631 µM; in [4], 0.2 µM. Also, the Selectivity in assay [5] worked out at 40.

For the compound `Cc1ccc2c(OCCN3CCN(Cc4ccc(O)c([N+](=O)[O-])c4)CC3)cccc2n1`, the inhibition constant Ki in assay [1] is 0.398 µM; in assay [2], 0.01 µM; in [3] it was 0.794 µM; in [4], 1 µM. For the same compound, the Selectivity in assay [5] was 40.

Consider `Cc1ccc2c(OCCN3CCN(Cc4cccc5cc[nH]c45)CC3)cccc2n1`, for which the Ki in assay [1] was 0.398 µM; in [2] it was 0.00316 µM; in [3], 0.398 µM; in [4], 0.398 µM. Moreover, the IA in [10] was 0.1; in assay [12], 0; in assay [11], 0.5. This compound returned a Selectivity in assay [5] of 126.

As for `Cc1ccc2c(OCCN3CCN(Cc4cccc5ncncc45)CC3)cccc2n1`, the inhibition constant Ki in assay [1] is 0.316 µM; in assay [2] it was 0.00251 µM; in assay [3], 0.398 µM. In addition, the Selectivity in [5] is 126.

`Cc1ccc2c(OCCN3CCN(Cc4cccc5ncccc45)CC3)cccc2n1`: the results for the Ki in assay [1], in assay [2] and in [3] were 0.251 µM, 0.00251 µM and 0.398 µM, respectively. The compound further showed a Selectivity in assay [5] of 100.

For the compound `Cc1ccc2c(OCCN3CCN(Cc4cccc5[nH]cnc45)CC3)cccc2n1`, the Ki was 0.0631 µM in [1], 0.000251 µM in assay [2], 0.158 µM in assay [3] and 0.794 µM in assay [4]. The figures for the IA in [10], in assay [12] and in assay [11] were 0.3, 0 and 0.5, respectively. In assay [5], the Selectivity was found to be 251.

These data come from ChEMBL document CHEMBL1139504, “Discovery of the first potent, selective 5-hydroxytryptamine1D receptor antagonist” (J Med Chem, 2005).
